Assay results as given in ChEMBL document CHEMBL1177884, “1,2-ethane bis-1-amino-4-benzamidine is active against several brain insult and seizure challenges through anti-NMDA mechanisms targeting the 3H-TCP binding site and antioxidant action” (Eur J Med Chem, 2010).
Active and inactive are the calls of the source.

Legend:
[1] = Antioxidant activity assessed as inhibition of pyrogallol autooxidation; type: functional; parameters: concentration or dose not given beside the values; details: dose or concentration not given here
Method in brief: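 Pyrogallol autooxidation followed at 420 nm in pH 7.4 TRIS saline (5 mM TRIS, 50 mM NaCl). Compound at 0.5 mM final, from a 50 mM DMSO stock; DMSO alone served as blank. Reaction started with 0.75 mM pyrogallol. Percent inhibition calculated from rates over the first 2 min. Mean of three separate determinations.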

Mus musculus [2] = assay: Neurotoxicity in Swiss mouse assessed as inability of animal to maintain on rotarod at 30 mg/kg, ip after 4 hrs by rotarod test; type: toxicity, organism-based; details: in vivo
Method in brief: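 Minimal acute neurotoxicity assessed by rotarod: mouse placed on a 1 inch knurled rod rotating at 6 rpm, at 15 min, 30 min, 1 h or 4 h after ip dosing in methylcellulose.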

Mus musculus [3] = assay: Anticonvulsant activity in Swiss mouse assessed as inhibition of maximal electroshock-induced seizures at 100 mg/kg, ip after 30 mins; type: functional, organism-based; parameters: dose 100 mg/kg
Method in brief: (§1)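 Mice dosed ip with compound in methylcellulose at 30, 100 or 300 mg/kg. MES or subcutaneous pentylenetetrazol seizure tests run 30 min and 4 h after dosing, and occasionally at 15 min and 1 h. Activity scored as the percentage of animals protected, in bands (75–100%, 50–75%, 25–50%, 0–25%, none).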

Mus musculus [4] = assay: Anticonvulsant activity in Swiss mouse assessed as inhibition of maximal electroshock-induced seizures at 100 mg/kg, ip after 4 hrs; type: functional, organism-based; parameters: dose 100 mg/kg; method in brief: as §1
Mus musculus [5] = assay: Anticonvulsant activity in Swiss mouse assessed as inhibition of ScPTZ-induced seizures at 30 mg/kg, ip after 4 hrs; type: functional, organism-based; parameters: dose 30 mg/kg
Method in brief: (§2)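 Mice dosed ip with compound in methylcellulose at 30, 100 or 300 mg/kg. MES or subcutaneous pentylenetetrazol seizure tests run 30 min and 4 h after dosing, and occasionally at 15 min and 1 h.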

Mus musculus [6] = assay: Anticonvulsant activity in Swiss mouse assessed as inhibition of maximal electroshock-induced seizures at 300 mg/kg, ip after 30 mins; type: functional, organism-based; parameters: dose 300 mg/kg; method in brief: as §1
Mus musculus [7] = assay: Anticonvulsant activity in Swiss mouse assessed as inhibition of ScPTZ-induced seizures at 30 mg/kg, ip after 30 mins; type: functional, organism-based; parameters: dose 30 mg/kg; method in brief: as §2
Mus musculus [8] = assay: Anticonvulsant activity in Swiss mouse assessed as inhibition of maximal electroshock-induced seizures at 30 mg/kg, ip after 4 hrs; type: functional, organism-based; parameters: dose 30 mg/kg; method in brief: as §2
Mus musculus [9] = assay: Anticonvulsant activity in Swiss mouse assessed as inhibition of maximal electroshock-induced seizures at 30 mg/kg, ip after 30 mins; type: functional, organism-based; parameters: dose 30 mg/kg; method in brief: as §2
Mus musculus [10] = assay: Anticonvulsant activity against magnesium deprivation mediated audiogenic seizure in OF1 mouse assessed as duration of recovery at 6 mg/kg, ip; type: functional; details: route intraperitoneal
Mus musculus [11] = assay: Anticonvulsant activity against magnesium deprivation mediated audiogenic seizure in OF1 mouse assessed as duration of cunvulsions at 6 mg/kg, ip; type: functional; details: route intraperitoneal
Mus musculus [12] = assay: Anticonvulsant activity against magnesium deprivation mediated audiogenic seizure in OF1 mouse assessed as duration of latency plus wide running period at 6 mg/kg, ip; type: functional; details: route intraperitoneal
Mus musculus [13] = assay: Neuroprotective activity against ibotenate-induced focal cerebral injury in Swiss mouse assessed as reduction in size of lesions in grey matter at 4 ug/kg, ip; type: functional; parameters: scale not given: the % may be the effect or the level left
Method in brief: (§3)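 Swiss mouse pups anesthetized with isoflurane, then given 10 µg ibotenate by stereotaxic injection into the right frontoparietal area as two 1 µl boluses. Compound in DMSO given ip at 4 µg/kg; controls received DMSO ip. Brains fixed 5 days later. Lesion maximal diameter in white and cortical grey matter measured on cresyl-violet-stained serial coronal sections, 15 µm thick. ANOVA with Bonferroni test.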

Mus musculus [14] = assay: Neuroprotective activity against ibotenate-induced focal cerebral injury in Swiss mouse assessed as reduction in size of lesions in white matter at 4 ug/kg, ip; type: functional; parameters: scale not given: the % may be the effect or the level left; method in brief: as §3
Mus musculus [15] = assay: Anticonvulsant activity in OF1 mouse assessed as protection against NMDA-induced seizures at 49 mg/kg,; type: functional
Method in brief: (§4)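 Normally fed OF1 mice. Compound given ip 1 hr before ip NMDA (137 mg/kg). Protection scored as no seizures over 4 hours after NMDA and no death within 48 hours. […] At 49 mg/kg, the read-out was the NMDA seizure threshold.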

Mus musculus [16] = species: Mus musculus; assay: Anticonvulsant activity in OF1 mouse assessed as protection against NMDA-induced seizures; type: functional; method in brief: as §4
Mus musculus [17] = assay: Toxicity in OF1 mouse assessed as rectal temperature at 30 mg/kg; type: organism-based; parameters: dose 30 mg/kg; details: in vivo
Method in brief: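 Rectal temperature measured in mice given 30 mg/kg ip, 1 hr before testing.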

Mus musculus [18] = assay: Anticonvulsant activity in Swiss mouse assessed as inhibition of maximal electroshock-induced seizures at 300 mg/kg, ip after 4 hrs; type: functional, organism-based; parameters: dose 300 mg/kg; method in brief: as §1
Mus musculus [19] = assay: Antinociceptive activity against thermal-stimulus induced pain reflex in OF1 mouse assessed as maximal possible effect at 30 mg/kg, ip after 45 mins by hot plate assay; type: functional; details: route intraperitoneal
Method in brief: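 OF1 mice given compound ip 45 min before testing, then placed on a hot plate at 55 ± 1 °C. Latency to a pain reflex (vocalization, paw lick, hindpaw flick or jump) recorded, with a 30 s cut-off. Latencies converted to % maximum possible effect. Mean ± SD, 6 treated vs 6 untreated mice per dose.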

Mus musculus [20] = assay: Anticonvulsant activity in Swiss mouse assessed as inhibition of ScPTZ-induced seizures at 100 mg/kg, ip after 30 mins; type: functional, organism-based; parameters: dose 100 mg/kg; method in brief: as §1
Mus musculus [21] = assay: Anticonvulsant activity in Swiss mouse assessed as inhibition of ScPTZ-induced seizures at 100 mg/kg, ip after 15 mins; type: functional; parameters: scale not given: the % may be the effect or the level left; details: route intraperitoneal; method in brief: as §1
Mus musculus [22] = assay: Anticonvulsant activity in Swiss mouse assessed as inhibition of ScPTZ-induced seizures at 100 mg/kg, ip after 1 hr; type: functional; parameters: scale not given: the % may be the effect or the level left; details: route intraperitoneal; method in brief: as §1
Mus musculus [23] = assay: Anticonvulsant activity in Swiss mouse assessed as inhibition of ScPTZ-induced seizures at 100 mg/kg, ip after 4 hrs; type: functional, organism-based; parameters: dose 100 mg/kg; method in brief: as §1
Mus musculus [24] = assay: Anticonvulsant activity in Swiss mouse assessed as inhibition of ScPTZ-induced seizures at 300 mg/kg, ip after 30 mins; type: functional; parameters: scale not given: the % may be the effect or the level left; details: route intraperitoneal; method in brief: as §1
Mus musculus [25] = assay: Anticonvulsant activity in Swiss mouse assessed as inhibition of ScPTZ-induced seizures at 300 mg/kg, ip after 4 hrs; type: functional, organism-based; parameters: dose 300 mg/kg; method in brief: as §1
Mus musculus [26] = assay: Neurotoxicity in Swiss mouse assessed as inability of animal to maintain on rotarod at 100 mg, ip after 30 mins by rotarod test; type: toxicity, organism-based; details: in vivo, 0.5 h
Method in brief: (§5)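 Minimal acute neurotoxicity assessed by rotarod: mouse placed on a 1 inch knurled rod rotating at 6 rpm, at 15 min, 30 min, 1 h or 4 h after ip dosing in methylcellulose. Scored as the percentage of animals toxic, in bands (75–100%, 50–75%, 25–50%, 0–25%, none).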

Mus musculus [27] = assay: Neurotoxicity in Swiss mouse assessed as inability of animal to maintain on rotarod […], ip after 15 mins by rotarod test; type: toxicity, organism-based; details: in vivo; method in brief: as §5
Mus musculus [28] = assay: Neurotoxicity in Swiss mouse assessed as inability of animal to maintain on rotarod […], ip after 1 hr by rotarod test; type: toxicity, organism-based; details: in vivo; method in brief: as §5
Mus musculus [29] = assay: Neurotoxicity in Swiss mouse assessed as inability of animal to maintain on rotarod […], ip after 4 hr by rotarod test; type: toxicity, organism-based; details: in vivo; method in brief: as §5
Mus musculus [30] = assay: Neurotoxicity in Swiss mouse assessed as inability of animal to maintain on rotarod at 300 mg, ip after 30 mins by rotarod test; type: toxicity, organism-based; details: in vivo, 0.5 h; method in brief: as §5
Mus musculus [31] = assay: Neurotoxicity in Swiss mouse assessed as inability of animal to maintain on rotarod […], ip after 4 hrs by rotarod test; type: toxicity, organism-based; details: in vivo; method in brief: as §5
Glutamate NMDA receptor = assay: Displacement of [3H]TCP from NMDA receptor in rat cerebral cortex
Mus musculus [32] = assay: Antinociceptive activity against thermal-stimulus induced pain reflex in OF1 mouse assessed as maximal possible effect at 60 mg/kg, ip after 45 mins by hot plate assay; details: route intraperitoneal
Mus musculus [33] = assay: Anxiolytic activity against OF1 mouse assessed as increase in number of crossings of photocell activity meter at 5 mg/kg, ip administered 1 hr before testing measured for 3 mins; details: route intraperitoneal
Mus musculus [34] = assay: Anxiolytic activity against OF1 mouse assessed as increase in number of crossings of photocell activity meter at 30 mg/kg, ip administered 1 hr before testing measured for 3 mins; details: route intraperitoneal
Mus musculus [35] = assay: Anxiolytic activity against OF1 mouse assessed as increase in number of crossings of photocell activity meter at 10 mg/kg, ip administered 1 hr before testing measured for 3 mins; details: route intraperitoneal

Row | Structure (SMILES) | inhibition [1] | Activity (Mus musculus [2]) | Activity (Mus musculus [3]) | Activity (Mus musculus [4]) | Activity (Mus musculus [5]) | Activity (Mus musculus [6]) | Activity (Mus musculus [7]) | Activity (Mus musculus [8]) | Activity (Mus musculus [9]) | Activity (Mus musculus [18]) | Activity (Mus musculus [20]) | Activity (Mus musculus [23]) | Activity (Mus musculus [24]) | Activity (Mus musculus [25]) | Activity (Mus musculus [26]) | Activity (Mus musculus [27]) | Activity (Mus musculus [28]) | Activity (Mus musculus [29]) | Activity (Mus musculus [30]) | Activity (Mus musculus [31]) | other results
1 | N=C(N)c1ccc(N)cc1 | < 5% |  |  |  |  |  |  |  |  |  |  |  |  |  |  |  |  |  |  |  | 
2 | N=C(N)c1ccc(NCCNc2ccc(C(=N)N)cc2)cc1 | 36.3% | Non-toxic | inactive | inactive | inactive | inactive | inactive | inactive | inactive | inactive | inactive | inactive | 75% | inactive | 25% | 50% | 75% | Non-toxic | 75% | 25% | Time (Mus musculus [10]): 50.3 s; Time (Mus musculus [11]): 1.4 s; Time (Mus musculus [12]): 4.75 s; Activity (Mus musculus [13]): 49%; Activity (Mus musculus [14]): 69%; Activity (Mus musculus [15]): >10%; ED50 (Mus musculus [16]): 6 mg/kg; T (Mus musculus [17]): 35.7 °C; Activity (Mus musculus [19]): 31.17%; Activity (Mus musculus [21]): 75%; Activity (Mus musculus [22]): 75%; IC50 (Glutamate NMDA receptor): 1400 nM; Activity (Mus musculus [32]): 70.33%; Activity (Mus musculus [33]): 103.3; Activity (Mus musculus [34]): 13.3; Activity (Mus musculus [35]): 90.5
3 | CN(CCNc1ccc(C(=N)N)cc1)c1ccc(C(=N)N)cc1.Cl.Cl | 17.5% | Non-toxic | inactive | inactive | inactive |  | inactive | inactive | inactive |  | inactive | inactive |  |  | 75% |  |  | Non-toxic | 75% |  | 
4 | CN(CCN(C)c1ccc(C(=N)N)cc1)c1ccc(C(=N)N)cc1 | 51% | Non-toxic | inactive | inactive | inactive | inactive | inactive | inactive | inactive | inactive | inactive | inactive | 75% | inactive | 25% | 50% | 25% | Non-toxic | 75% | Non-toxic | 
5 | CCN(CCNc1ccc(C(=N)N)cc1)c1ccc(C(=N)N)cc1.Cl.Cl | 28.8% | Non-toxic |  |  | inactive |  |  | inactive | inactive |  |  |  |  |  | 75% |  |  |  | 75% |  | 
